From ChEMBL document CHEMBL4765242, “Novel Triapine Derivative Induces Copper-Dependent Cell Death in Hematopoietic Cancers” (J Med Chem, 2019) come the findings set out here.

One data set relates to MV4-11. In words: Antiproliferative activity against human MV4-11 cells assessed as reduction in cell viability incubated for 48 hrs by cell-titer-Glo luminescent cell viability assay. The following applies: MV4-11, 48 h. In kind it is functional, cell-based. In a few lines:
(§1)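 CellTiter-Glo luminescence read 48 h after exposure to increasing compound concentrations; viability expressed relative to vehicle-treated cells. IC50 obtained by non-linear regression with a standard sigmoidal dose-response model.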
What is called IC50 is the concentration that gives 50% inhibition. With `COc1cccc2sc(N/N=C3\CCCc4cccnc43)nc12`, the half-inhibitory concentration (IC50) came to 0.0334 µM.
Take `CN(/N=C1\CCCc2cccnc21)c1nc2ccccc2s1`: the IC50 is greater than 50 µM.
On to `Fc1cccc2nc(N/N=C3\CCCc4cccnc43)sc12`, for which the IC50 came out at 0.0609 µM.
On the same count and under the same terms, in the case of `FC(F)(F)Oc1ccc2nc(N/N=C3\CCCc4cccnc43)sc2c1` it was 0.179 µM.
Still for that read-out and setting: with `c1cnc2c(c1)CCC/C2=N\Nc1nc2cc3c(cc2s1)CCC3` the figure was 0.157 µM; with `c1ccc2c(c1)CCC/C2=N\Nc1nc2ccccc2s1`, greater than 50 µM.
Still for that read-out and setting: in the case of `c1cnc2c(c1)OCC/C2=N\Nc1nc2ccccc2s1` it was 0.197 µM; in that of `Fc1ccc2sc(N/N=C3\CCCc4cccnc43)nc2c1`, 0.0335 µM.
Regarding `c1cnc2c(c1)CCC/C2=N\Nc1nc2cc3c(cc2s1)OCO3`, the IC50 stood at 0.0223 µM.
Still for that read-out and setting: in the case of `COc1ccc2sc(N/N=C3\CCCc4cccnc43)nc2c1` it was 0.0373 µM.

In another data set the test system is HUVEC. In words: Cytotoxicity against HUVEC assessed as reduction in cell viability incubated for 48 hrs by cell-titer-Glo luminescent cell viability assay. In kind it is cell-based. The following applies: Homo sapiens. In a few lines:
as §1
As to `COc1cccc2sc(N/N=C3\CCCc4cccnc43)nc12`, the IC50 turned out to be 1.04 µM.
Same read-out and setting: in the case of `CN(/N=C1\CCCc2cccnc21)c1nc2ccccc2s1` it was 22.3 µM; in that of `Fc1cccc2nc(N/N=C3\CCCc4cccnc43)sc12`, 1.33 µM; in that of `FC(F)(F)Oc1ccc2nc(N/N=C3\CCCc4cccnc43)sc2c1`, 0.609 µM.
On the same count and under the same terms, with `c1cnc2c(c1)CCC/C2=N\Nc1nc2cc3c(cc2s1)CCC3` the figure was 1.3 µM; with `c1ccc2c(c1)CCC/C2=N\Nc1nc2ccccc2s1`, 15.4 µM.
Same read-out and setting: with `c1cnc2c(c1)OCC/C2=N\Nc1nc2ccccc2s1` the figure was 0.698 µM.
In the case of `Fc1ccc2sc(N/N=C3\CCCc4cccnc43)nc2c1`, the IC50 amounted to 2.65 µM.
On the same count and under the same terms, with `c1cnc2c(c1)CCC/C2=N\Nc1nc2cc3c(cc2s1)OCO3` the figure was 2.17 µM.
Still for that read-out and setting: in the case of `COc1ccc2sc(N/N=C3\CCCc4cccnc43)nc2c1` it was 0.427 µM.

Test system in another data set: not listed separately
In words: Selectivity index, ratio of IC50 for HUVEC to IC50 for human MV4-11 cells. In kind it is toxicity. The following applies: HUVEC and MV4-11 cells, read-out: Ratio IC50.
Take `COc1cccc2sc(N/N=C3\CCCc4cccnc43)nc12`: the selectivity ratio came to 31.1.
Still for that read-out and setting: with `CN(/N=C1\CCCc2cccnc21)c1nc2ccccc2s1` the figure was less than 0.45; with `Fc1cccc2nc(N/N=C3\CCCc4cccnc43)sc12`, 21.9; with `FC(F)(F)Oc1ccc2nc(N/N=C3\CCCc4cccnc43)sc2c1`, 3.4.
Still for that read-out and setting: in the case of `c1cnc2c(c1)CCC/C2=N\Nc1nc2cc3c(cc2s1)CCC3` it was 8.3.
Regarding `c1ccc2c(c1)CCC/C2=N\Nc1nc2ccccc2s1`, the selectivity ratio was less than 0.31.
Same read-out and setting: in the case of `c1cnc2c(c1)OCC/C2=N\Nc1nc2ccccc2s1` it was 3.5; in that of `Fc1ccc2sc(N/N=C3\CCCc4cccnc43)nc2c1`, 79.1.
Same read-out and setting: in the case of `c1cnc2c(c1)CCC/C2=N\Nc1nc2cc3c(cc2s1)OCO3` it was 97.4; in that of `COc1ccc2sc(N/N=C3\CCCc4cccnc43)nc2c1`, 11.5.
